Data as given in ChEMBL document CHEMBL1124137, “Synthesis and testing of quinone-based bis(2,2-dimethyl-1-aziridinyl)phosphinyl carbamates as radiation-potentiating antitumor agents” (1988).

How the values were obtained:
Format in all cases: functional
[1] = system: Mus musculus; assay: Average weight change on day 5 in mice infected by P-388 leukemia when treated with a dose of 128 mg/Kg of compound
In short: (§1)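 P-388 leukemia kept as ascites in DBA/2 mice; 10⁶ cells implanted into female CDF₁ mice (16–20 g), six mice per dose, 10 untreated leukemia controls. Compound dissolved in water with Tween 80 and given as a single ip injection on day 1 after implant, within 15 min of dissolving. Body weight change averaged on day 5.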

[2] = system: Mus musculus; assay: Median survival time (MST) of treated mice infected by P-388 leukemia, as percent of the MST of untreated controls when treated with a dose of 64 mg/Kg of compound
In short: (§2)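 P-388 leukemia kept as ascites in DBA/2 mice. CDF1 female mice (16–20 g) received 10⁶ cells; six mice per dose and 10 untreated leukemia controls. Drug in water with Tween 80, given within 15 min of dissolution as a single ip injection on day 1 after implant. Mice observed until death; %T/C is treated over control median survival time. Average weight change taken on day 5.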

[3] = system: Mus musculus; assay: Average weight change on day 5 in mice infected by P-388 leukemia when treated with a dose of 8 mg/Kg of compound; in short: as §1
[4] = system: Mus musculus; assay: Average weight change on day 5 in mice infected by P-388 leukemia when treated with a dose of 64 mg/Kg of compound; in short: as §1
[5] = system: Mus musculus; assay: Median survival time (MST) of treated mice infected by P-388 leukemia, as percent of the MST of untreated controls when treated with a dose of 128 mg/Kg of compound; in short: as §2
[6] = system: Mus musculus; assay: Median survival time (MST) of treated mice infected by P-388 leukemia, as percent of the MST of untreated controls when treated with a dose of 8 mg/Kg of compound; in short: as §2
[7] = system: Mus musculus; assay: Median survival time (MST) of treated mice infected by P-388 leukemia, as percent of the MST of untreated controls when treated with a dose of 16 mg/Kg of compound; in short: as §2
[8] = system: Mus musculus; assay: Average weight change on day 5 in mice infected by P-388 leukemia when treated with a dose of 256 mg/Kg of compound; in short: as §1
[9] = system: Mus musculus; assay: Average weight change on day 5 in mice infected by P-388 leukemia when treated with a dose of 16 mg/Kg of compound; in short: as §1
[10] = system: Mus musculus; assay: Median survival time (MST) of treated mice infected by P-388 leukemia, as percent of the MST of untreated controls when treated with a dose of 256 mg/Kg of compound; in short: as §2
[11] = system: Mus musculus; assay: Median survival time (MST) of treated mice infected by P-388 leukemia, as percent of the MST of untreated controls when treated with a dose of 32 mg/Kg of compound; in short: as §2
[12] = system: Mus musculus; assay: Average weight change on day 5 in mice infected by P-388 leukemia when treated with a dose of 32 mg/Kg of compound; in short: as §1
[13] = system: Mus musculus; assay: Median survival time (MST) of treated mice infected by P-388 leukemia, as percent of the MST of untreated controls when treated with a dose of 200 mg/Kg of compound; in short: as §2
[14] = system: Mus musculus; assay: Median survival time (MST) of treated mice infected by P-388 leukemia, as percent of the MST of untreated controls when treated with a dose of 100 mg/Kg of compound; in short: as §2
[15] = system: Mus musculus; assay: Median survival time (MST) of treated mice infected by P-388 leukemia, as percent of the MST of untreated controls when treated with a dose of 400 mg/Kg of compound; in short: as §2
[16] = system: Mus musculus; assay: Average weight change on day 5 in mice infected by P-388 leukemia when treated with a dose of 200 mg/Kg of compound; in short: as §2
[17] = system: Mus musculus; assay: Average weight change on day 5 in mice infected by P-388 leukemia when treated with a dose of 100 mg/Kg of compound; in short: as §2
[18] = system: Mus musculus; assay: Average weight change on day 5 in mice infected by P-388 leukemia when treated with a dose of 50 mg/Kg of compound; in short: as §2
[19] = system: Mus musculus; assay: Median survival time (MST) of treated mice infected by P-388 leukemia, as percent of the MST of untreated controls when treated with a dose of 50 mg/Kg of compound; in short: as §2
[20] = system: Mus musculus; assay: Average weight change on day 5 in mice infected by P-388 leukemia when treated with a dose of 400 mg/Kg of compound; in short: as §2

| Compound | AWC [1] [g] | T/C [2] [%] | AWC [3] [g] | AWC [4] [g] | T/C [5] [%] | T/C [6] [%] | T/C [7] [%] | AWC [8] [g] | AWC [9] [g] | T/C [10] [%] | T/C [11] [%] | AWC [12] [g] | T/C [13] [%] | T/C [14] [%] | T/C [15] [%] | AWC [16] [g] | AWC [17] [g] | AWC [18] [g] | T/C [19] [%] | AWC [20] [g] |
| --- | --- | --- | --- | --- | --- | --- | --- | --- | --- | --- | --- | --- | --- | --- | --- | --- | --- | --- | --- | --- |
| CC1(C)CN1P(=O)(NC(=O)OCC/N=C1C(O)=C(Cl)/C(=N\CCOC(=O)NP(=O)(N2CC2(C)C)N2CC2(C)C)C(O)=C/1Cl)N1CC1(C)C (stereo not given) | -0.9 | 124 | -0.4 | -1.2 | 135 | 118 | 124 | -2.1 | -1.1 | 165 | 129 | -0.6 | – | – | – | – | – | – | – | – |
| CCOC(=O)NP(=O)(N1CC1(C)C)N1CC1(C)C (stereo not given) [METUREDEPA] | – | – | – | – | – | – | – | – | – | – | – | – | 231 | 181 | 244 | -0.2 | -0.4 | -0.7 | 163 | -1.3 |
